Measured values taken from ChEMBL document CHEMBL4304792, “Cinnamonitrile Adjuvants Restore Susceptibility to β-Lactams against Methicillin-Resistant Staphylococcus aureus” (ACS Med Chem Lett, 2019).
Calls of active or inactive are those of the source. No cut-off for these calls is given here.

Tests used:
Staphylococcus aureus [1] = assay: Antibacterial activity against Staphylococcus aureus MRSA252 measured after 16 to 20 hrs in presence of 2% NaCl by microdilution broth method; type: functional
HeLa = assay: Cytotoxicity against human HeLa cells by XTT assay; type: cell-based
In short: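 HeLa human cervical cancer cells were exposed to the compounds. Viability was read by XTT colorimetric assay, and IC50 was reported in μM and mg·L–1.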

Staphylococcus aureus [2] = assay: Potentiation of oxacillin induced antibacterial activity against Staphylococcus aureus Mu50 NRS1 assessed as oxacillin MIC at 20 uM measured after 16 to 20 hrs in presence of 2% NaCl by microdilution broth method (reference value: 256 mg/L); type: functional
Staphylococcus aureus [3] = assay: Potentiation of oxacillin induced antibacterial activity against Staphylococcus aureus Mu50 NRS1 assessed as oxacillin MIC at 16 uM measured after 16 to 20 hrs in presence of 2% NaCl by microdilution broth method (reference value: 256 mg/L); type: functional
Staphylococcus aureus [4] = assay: Potentiation of oxacillin induced antibacterial activity against Staphylococcus aureus NRS70 assessed as oxacillin MIC at 8 uM measured after 16 to 20 hrs in presence of 2% NaCl by microdilution broth method (reference value: 64 mg/L); type: functional
Staphylococcus aureus [5] = assay: Potentiation of oxacillin induced antibacterial activity against Staphylococcus aureus NRS119 assessed as oxacillin MIC at 20 uM measured after 16 to 20 hrs in presence of 2% NaCl by microdilution broth method (reference value: 256 mg/L); type: functional
Staphylococcus aureus [6] = assay: Potentiation of oxacillin induced antibacterial activity against Staphylococcus aureus NRS119 assessed as oxacillin MIC at 16 uM measured after 16 to 20 hrs in presence of 2% NaCl by microdilution broth method (reference value: 256 mg/L); type: functional
Staphylococcus aureus [7] = assay: Potentiation of oxacillin induced antibacterial activity against Staphylococcus aureus NRS119 assessed as oxacillin MIC at 8 uM measured after 16 to 20 hrs in presence of 2% NaCl by microdilution broth method (reference value: 256 mg/L); type: functional
Staphylococcus aureus [8] = assay: Potentiation of oxacillin induced antibacterial activity against Staphylococcus aureus MW2 NRS123 assessed as oxacillin MIC at 20 uM measured after 16 to 20 hrs in presence of 2% NaCl by microdilution broth method (reference value: 16 mg/L); type: functional
Staphylococcus aureus [9] = assay: Potentiation of oxacillin induced antibacterial activity against Staphylococcus aureus MW2 NRS123 assessed as oxacillin MIC at 16 uM measured after 16 to 20 hrs in presence of 2% NaCl by microdilution broth method (reference value: 16 mg/L); type: functional
Staphylococcus aureus [10] = assay: Potentiation of oxacillin induced antibacterial activity against Staphylococcus aureus MW2 NRS123 assessed as oxacillin MIC at 8 uM measured after 16 to 20 hrs in presence of 2% NaCl by microdilution broth method (reference value: 16 mg/L); type: functional
Staphylococcus aureus [11] = assay: Potentiation of oxacillin induced antibacterial activity against Staphylococcus aureus USA200-NRS383 assessed as oxacillin MIC at 20 uM measured after 16 to 20 hrs in presence of 2% NaCl by microdilution broth method (reference value: 128 mg/L); type: functional
Staphylococcus aureus [12] = assay: Potentiation of oxacillin induced antibacterial activity against Staphylococcus aureus USA200-NRS383 assessed as oxacillin MIC at 8 uM measured after 16 to 20 hrs in presence of 2% NaCl by microdilution broth method (reference value: 128 mg/L); type: functional
Staphylococcus aureus [13] = assay: Potentiation of oxacillin induced antibacterial activity against Staphylococcus aureus NRS384 assessed as oxacillin MIC at 16 uM measured after 16 to 20 hrs in presence of 2% NaCl by microdilution broth method (reference value: 32 mg/L); type: functional
Staphylococcus aureus [14] = assay: Potentiation of oxacillin induced antibacterial activity against Staphylococcus aureus NRS384 assessed as oxacillin MIC at 8 uM measured after 16 to 20 hrs in presence of 2% NaCl by microdilution broth method (reference value: 32 mg/L); type: functional
Staphylococcus aureus [15] = assay: Potentiation of oxacillin induced antibacterial activity against Staphylococcus aureus MRSA252 assessed as oxacillin MIC at 20 uM measured after 16 to 20 hrs in presence of 2% NaCl by microdilution broth method (reference value: 256 mg/L); type: functional
Staphylococcus aureus [16] = assay: Potentiation of oxacillin induced antibacterial activity against Staphylococcus aureus MRSA252 assessed as oxacillin MIC at 16 uM measured after 16 to 20 hrs in presence of 2% NaCl by microdilution broth method (reference value: 256 mg/L); type: functional
Staphylococcus aureus [17] = assay: Potentiation of oxacillin induced antibacterial activity against Staphylococcus aureus MRSA252 assessed as oxacillin MIC at 8 uM measured after 16 to 20 hrs in presence of 2% NaCl by microdilution broth method (reference value: 256 mg/L); type: functional
Staphylococcus aureus [18] = assay: Antibacterial activity against Staphylococcus aureus Mu50 NRS1 measured after 16 to 20 hrs in presence of 2% NaCl by microdilution broth method; type: functional
Staphylococcus aureus [19] = assay: Antibacterial activity against Staphylococcus aureus NRS119 measured after 16 to 20 hrs in presence of 2% NaCl by microdilution broth method; type: functional
Staphylococcus aureus [20] = assay: Antibacterial activity against Staphylococcus aureus USA100-NRS382 measured after 16 to 20 hrs in presence of 2% NaCl by microdilution broth method; type: functional
Staphylococcus aureus [21] = assay: Antibacterial activity against Staphylococcus aureus USA200-NRS383 measured after 16 to 20 hrs in presence of 2% NaCl by microdilution broth method; type: functional
Staphylococcus aureus [22] = assay: Antibacterial activity against Staphylococcus aureus NRS384 measured after 16 to 20 hrs in presence of 2% NaCl by microdilution broth method; type: functional
Staphylococcus aureus [23] = assay: Potentiation of oxacillin induced antibacterial activity against methicillin susceptible Staphylococcus aureus ATCC29213 assessed as reduction in oxacillin MIC at 20 uM measured after 16 to 20 hrs in presence of 2% NaCl by microdilution broth method; type: functional
In short: (§1)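 Oxacillin MIC was measured against methicillin-susceptible strains with the adjuvant fixed at 20 μM. Potentiation was expressed as fold reduction of the oxacillin MIC relative to oxacillin alone.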

Staphylococcus aureus [24] = assay: Potentiation of oxacillin induced antibacterial activity against methicillin susceptible Staphylococcus aureus NRS11 assessed as reduction in oxacillin MIC at 20 uM measured after 16 to 20 hrs in presence of 2% NaCl by microdilution broth method; type: functional; in short: as §1
Staphylococcus aureus [25] = assay: Potentiation of oxacillin induced antibacterial activity against methicillin susceptible Staphylococcus aureus NRS72 assessed as reduction in oxacillin MIC at 20 uM measured after 16 to 20 hrs in presence of 2% NaCl by microdilution broth method; type: functional; in short: as §1
Staphylococcus aureus [26] = assay: Potentiation of oxacillin induced antibacterial activity against methicillin susceptible Staphylococcus aureus NRS77 assessed as reduction in oxacillin MIC at 20 uM measured after 16 to 20 hrs in presence of 2% NaCl by microdilution broth method; type: functional; in short: as §1
Staphylococcus aureus [27] = assay: Potentiation of oxacillin induced antibacterial activity against Staphylococcus aureus NRS70 assessed as oxacillin MIC at 20 uM measured after 16 to 20 hrs in presence of 2% NaCl by microdilution broth method (reference value: 64 mg/L); type: functional

Row | SMILES | MIC (Staphylococcus aureus [1]) [µg/mL] | IC50 (HeLa) [µM] | MIC (Staphylococcus aureus [2]) [µg/mL] | MIC (Staphylococcus aureus [3]) [µg/mL] | MIC (Staphylococcus aureus [4]) [µg/mL] | MIC (Staphylococcus aureus [5]) | MIC (Staphylococcus aureus [6]) [µg/mL] | MIC (Staphylococcus aureus [7]) [µg/mL] | MIC (Staphylococcus aureus [8]) [µg/mL] | MIC (Staphylococcus aureus [9]) [µg/mL] | MIC (Staphylococcus aureus [10]) [µg/mL] | MIC (Staphylococcus aureus [12]) [µg/mL] | MIC (Staphylococcus aureus [13]) [µg/mL] | MIC (Staphylococcus aureus [14]) [µg/mL] | MIC (Staphylococcus aureus [15]) | MIC (Staphylococcus aureus [16]) [µg/mL] | MIC (Staphylococcus aureus [17]) [µg/mL] | MIC (Staphylococcus aureus [18]) [µg/mL] | MIC (Staphylococcus aureus [19]) [µg/mL] | MIC (Staphylococcus aureus [20]) [µg/mL] | other results
1 | CS(=O)(=O)/C(C#N)=C/c1c(F)ccc(Cc2ccc(Cl)c(Cl)c2)c1F | 16 | 92 | ≤ 0.03 | 4 | 64 | Active | 1 | 4 | ≤ 0.03 | 0.5 | ≥ 16 | ≥ 128 | 0.5 | 32 | 64 µg/mL | 256 | 256 | 16 | 16 | 16 | MIC (Staphylococcus aureus [11]): ≥ 128 µg/mL; MIC (Staphylococcus aureus [21]): 16 µg/mL; MIC (Staphylococcus aureus [22]): 16 µg/mL; fold change (FC) (Staphylococcus aureus [23]): 2 - 10; fold change (FC) (Staphylococcus aureus [24]): 2 - 10; fold change (FC) (Staphylococcus aureus [25]): 2 - 10; fold change (FC) (Staphylococcus aureus [26]): 2 - 10; MIC (Staphylococcus aureus [27]): Active; MIC (Staphylococcus aureus [27]; record 2): ≤ 0.03 µg/mL
2 | CS(=O)(=O)/C(C#N)=C/c1cc(-c2ccc(Cl)c(Cl)c2)ccc1F | 16 | 130 | 2 | 16 | 16 | 0.12 µg/mL | 0.5 | 32 | 2 | 0.5 | 1 | ≥ 128 | 8 | 8 | 128 µg/mL | 128 | 256 | 16 | 16 | 32 | MIC (Staphylococcus aureus [11]): ≥ 128 µg/mL; MIC (Staphylococcus aureus [21]): 16 µg/mL; MIC (Staphylococcus aureus [22]): 16 µg/mL; fold change (FC) (Staphylococcus aureus [23]): 2 - 10; fold change (FC) (Staphylococcus aureus [24]): 2 - 10; fold change (FC) (Staphylococcus aureus [25]): 2 - 10; fold change (FC) (Staphylococcus aureus [26]): 2 - 10; MIC (Staphylococcus aureus [27]): 0.12 µg/mL
3 | CS(=O)(=O)/C(C#N)=C/c1cc(Cc2ccc(Cl)c(Cl)c2)ccc1F | 32 | 125 | 1 | 4 | 8 | ≤ 0.03 µg/mL | 1 | 0.5 | ≤ 0.03 | 0.5 | 4 | ≥ 128 | 0.25 | 2 | 128 µg/mL | 256 | 256 | ≥ 64 | 16 | ≥ 64 | MIC (Staphylococcus aureus [11]): ≥ 128 µg/mL; MIC (Staphylococcus aureus [21]): ≥ 64 µg/mL; MIC (Staphylococcus aureus [22]): 32 µg/mL; fold change (FC) (Staphylococcus aureus [23]): 2 - 10; fold change (FC) (Staphylococcus aureus [24]): 2 - 10; fold change (FC) (Staphylococcus aureus [25]): 2 - 10; fold change (FC) (Staphylococcus aureus [26]): 2 - 10; MIC (Staphylococcus aureus [27]): ≤ 0.03 µg/mL
4 | N#C/C(=C\c1cc(Cc2ccc(Cl)c(Cl)c2)ccc1F)S(=O)(=O)c1ccccn1 | 16 | 87 | ≤ 0.03 | 0.03 | 4 | 0.12 µg/mL | 0.5 | 16 | 0.25 | 0.12 | 0.5 | ≥ 128 | 0.12 | 0.5 | 2 µg/mL | 128 | 256 | 16 | 16 | 16 | MIC (Staphylococcus aureus [11]): ≥ 128 µg/mL; MIC (Staphylococcus aureus [21]): 16 µg/mL; MIC (Staphylococcus aureus [22]): 16 µg/mL; fold change (FC) (Staphylococcus aureus [23]): 2 - 10; fold change (FC) (Staphylococcus aureus [24]): 2 - 10; fold change (FC) (Staphylococcus aureus [25]): 2 - 10; fold change (FC) (Staphylococcus aureus [26]): 2 - 10; MIC (Staphylococcus aureus [27]): ≤ 0.03 µg/mL
5 | CS(=O)(=O)/C(C#N)=C/c1cc(Cc2ccc(Cl)c(Cl)c2)ccc1OC(F)(F)F | 8 | 73 | ≤ 0.03 | 0.12 | 0.25 | Active | 0.03 | 0.06 | ≤ 0.03 | 0.12 | 0.5 | ≥ 128 | 0.03 | 0.25 | Active | ≤ 0.03 | 2 | 32 | 8 | ≥ 64 | MIC (Staphylococcus aureus [21]): 32 µg/mL; MIC (Staphylococcus aureus [22]): 16 µg/mL; fold change (FC) (Staphylococcus aureus [23]): 2 - 10; fold change (FC) (Staphylococcus aureus [24]): 2 - 10; fold change (FC) (Staphylococcus aureus [25]): 2 - 10; fold change (FC) (Staphylococcus aureus [26]): 2 - 10; MIC (Staphylococcus aureus [27]): Active; MIC (Staphylococcus aureus [27]; record 2): ≤ 0.03 µg/mL
